Results as given in ChEMBL document CHEMBL4325907, “Diaryl hydroxylamines as pan or dual inhibitors of indoleamine 2,3-dioxygenase-1, indoleamine 2,3-dioxygenase-2 and tryptophan dioxygenase” (Eur J Med Chem, 2019).

What was measured:
[1] = molecular target: T1, Indoleamine 2,3-dioxygenase 1 (Homo sapiens, UniProt P14902); assay: Inhibition of IDO1 (unknown origin) at 100 uM using L-tryptophan as substrate by spectrophotometric method relative to control
Target sequence in this assay (P14902 whole entry, looked up): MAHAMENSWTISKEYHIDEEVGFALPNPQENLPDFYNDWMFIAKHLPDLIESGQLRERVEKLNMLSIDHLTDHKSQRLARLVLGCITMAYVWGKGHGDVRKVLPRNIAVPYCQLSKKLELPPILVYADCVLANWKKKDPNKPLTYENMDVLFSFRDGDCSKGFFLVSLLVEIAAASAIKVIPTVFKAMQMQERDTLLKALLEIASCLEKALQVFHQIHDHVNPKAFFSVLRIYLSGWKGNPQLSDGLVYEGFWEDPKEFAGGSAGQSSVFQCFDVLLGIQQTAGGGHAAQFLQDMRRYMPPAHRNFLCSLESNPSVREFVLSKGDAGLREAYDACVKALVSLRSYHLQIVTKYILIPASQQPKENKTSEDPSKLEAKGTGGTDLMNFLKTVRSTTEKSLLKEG

[2] = molecular target: T2, Indoleamine 2,3-dioxygenase 2 (Homo sapiens) (UniProt Q6ZQW0); assay: Inhibition of IDO2 (unknown origin) at 100 uM using L-tryptophan as substrate by spectrophotometric method relative to control
T2 sequence (whole entry): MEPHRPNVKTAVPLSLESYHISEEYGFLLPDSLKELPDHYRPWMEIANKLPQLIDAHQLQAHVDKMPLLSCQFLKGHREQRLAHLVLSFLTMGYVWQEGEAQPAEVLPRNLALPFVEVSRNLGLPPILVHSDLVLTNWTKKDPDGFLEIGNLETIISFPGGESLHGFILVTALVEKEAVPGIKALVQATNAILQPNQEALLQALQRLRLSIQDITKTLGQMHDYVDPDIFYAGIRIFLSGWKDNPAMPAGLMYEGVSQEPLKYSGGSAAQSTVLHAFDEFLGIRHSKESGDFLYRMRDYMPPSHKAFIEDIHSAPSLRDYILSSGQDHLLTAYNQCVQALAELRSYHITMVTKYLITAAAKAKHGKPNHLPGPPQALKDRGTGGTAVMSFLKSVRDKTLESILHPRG

[3] = molecular target: T3, Tryptophan 2,3-dioxygenase (Homo sapiens, UniProt P48775); assay: Inhibition of TDO (unknown origin) at 100 uM using L-tryptophan as substrate by spectrophotometric method relative to control
Target sequence in this assay (P48775 whole entry, looked up): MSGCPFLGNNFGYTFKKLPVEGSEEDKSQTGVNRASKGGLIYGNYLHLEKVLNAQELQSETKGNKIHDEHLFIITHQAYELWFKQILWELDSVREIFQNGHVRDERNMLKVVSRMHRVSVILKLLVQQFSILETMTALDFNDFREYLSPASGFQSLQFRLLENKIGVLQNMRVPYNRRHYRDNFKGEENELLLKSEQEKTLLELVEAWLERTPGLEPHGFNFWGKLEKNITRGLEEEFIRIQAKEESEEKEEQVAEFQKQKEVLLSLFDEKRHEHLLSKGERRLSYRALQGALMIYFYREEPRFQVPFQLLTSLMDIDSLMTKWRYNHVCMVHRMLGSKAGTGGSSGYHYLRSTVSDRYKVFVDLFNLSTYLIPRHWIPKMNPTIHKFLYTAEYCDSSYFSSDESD

[4] = molecular target: T1, Indoleamine 2,3-dioxygenase 1; assay: Inhibition of IDO1 (unknown origin) using L-tryptophan as substrate by spectrophotometric method
Target sequence in this assay (P14902 whole entry): as the sequence (P14902 whole entry, looked up) above

[5] = molecular target: T3, Tryptophan 2,3-dioxygenase; assay: Inhibition of TDO (unknown origin) using L-tryptophan as substrate by spectrophotometric method
Target sequence in this assay (P48775 whole entry): as the sequence (P48775 whole entry, looked up) above

[6] = molecular target: T1, Indoleamine 2,3-dioxygenase 1; assay: Inhibition of IDO1 in human HeLa cells using L-tryptophan as substrate after 20 hrs; assay type: cell-based
Method in brief: (§1)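 HeLa cells (endogenous human IDO1) were induced with 100 ng/mL IFNγ for 24 h at 100 μM Trp. T-REx cells carried tet-regulated human TDO (2 ng/mL doxycycline, 24 h, 100 μM Trp) or mouse IDO2 (doxycycline plus 8 mM 5-aminolevulinic acid, 20 μM hemin, 4 mM Trp, 48 h). After induction, compound serial dilutions were added in medium with final Trp 100 μM (IDO1/TDO) or 2 mM (IDO2) for 20 h at 37 °C. Read-out was TCA fixation, 65 °C hydrolysis, then p-dimethylaminobenzaldehyde colour.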
Target sequence in this assay (P14902 whole entry): as the sequence (P14902 whole entry, looked up) above

[7] = molecular target: T4, Indoleamine 2,3-dioxygenase 2 (Mus musculus, UniProt Q8R0V5); assay: Inhibition of mouse IDO2 expressed in human T-REx cells using L-tryptophan as substrate after 20 hrs; assay type: cell-based; method in brief: as §1
T4 sequence (Q8R0V5 whole entry): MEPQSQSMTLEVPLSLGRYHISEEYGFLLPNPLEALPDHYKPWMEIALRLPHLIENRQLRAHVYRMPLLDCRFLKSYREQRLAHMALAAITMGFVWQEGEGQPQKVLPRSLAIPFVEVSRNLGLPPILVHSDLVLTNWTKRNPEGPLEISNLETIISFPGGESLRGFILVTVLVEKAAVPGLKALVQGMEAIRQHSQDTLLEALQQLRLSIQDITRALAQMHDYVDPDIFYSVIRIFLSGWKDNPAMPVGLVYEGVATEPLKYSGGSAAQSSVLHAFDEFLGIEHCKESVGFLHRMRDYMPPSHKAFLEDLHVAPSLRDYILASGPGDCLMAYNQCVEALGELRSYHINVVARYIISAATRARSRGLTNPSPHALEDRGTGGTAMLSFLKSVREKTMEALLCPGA

[8] = molecular target: T3, Tryptophan 2,3-dioxygenase; assay: Inhibition of human TDO expressed in human T-REx cells using L-tryptophan as substrate after 20 hrs; assay type: cell-based; method in brief: as §1
Target sequence in this assay (P48775 whole entry): as the sequence (P48775 whole entry, looked up) above

[9] = Cytotoxicity against human HeLa cells assessed as cell viability up to 100 uM relative to control; assay type: cell-based; conditions: read-out: Activity
[10] = molecular target: T5, Indoleamine 2,3-dioxygenase 2 (Homo sapiens, UniProt Q6ZQW0); assay: Inhibition of IDO2 (unknown origin) using L-tryptophan as substrate by spectrophotometric method
T5 sequence (Q6ZQW0 whole entry): T2 sequence (whole entry)

[11] = Selectivity ratio of IC50 for inhibition of mouse IDO2 expressed in human T-REx cells to IC50 for inhibition of IDO1 in human HeLa cells; assay type: cell-based; method in brief: as §1
Homo sapiens [12] = species: Homo sapiens; assay: Selectivity ratio of IC50 for inhibition of human TDO expressed in human T-REx cells to IC50 for inhibition of IDO1 in human HeLa cells; assay type: cell-based; method in brief: as §1
[13] = molecular target: T1, Indoleamine 2,3-dioxygenase 1; assay: Inhibition of IDO1 (unknown origin) at 200 uM using L-tryptophan as substrate by spectrophotometric method relative to control
Target sequence in this assay (P14902 whole entry, looked up): as the sequence (P14902 whole entry, looked up) above

[14] = molecular target: T2, Indoleamine 2,3-dioxygenase 2 (Homo sapiens); assay: Inhibition of IDO2 (unknown origin) at 200 uM using L-tryptophan as substrate by spectrophotometric method relative to control
[15] = molecular target: T3, Tryptophan 2,3-dioxygenase; assay: Inhibition of TDO (unknown origin) at 200 uM using L-tryptophan as substrate by spectrophotometric method relative to control
Target sequence in this assay (P48775 whole entry, looked up): as the sequence (P48775 whole entry, looked up) above

Homo sapiens [16] = species: Homo sapiens; assay: Selectivity ratio of IC50 for inhibition of mouse IDO2 expressed in human T-REx cells to IC50 for inhibition of human TDO expressed in human T-REx cells; assay type: cell-based; method in brief: as §1

| SMILES | inhibition [1] | inhibition [2] | inhibition [3] | IC50 [4] | IC50 [5] | IC50 [6] | IC50 [7] | IC50 [8] | viability [9] | IC50 ([6]; hela) | IC50 [10] | Ratio IC50 [11] | Ratio IC50 (Homo sapiens [12]) | inhibition [13] | inhibition [14] | inhibition [15] | Ratio IC50 (Homo sapiens [16]) |
| --- | --- | --- | --- | --- | --- | --- | --- | --- | --- | --- | --- | --- | --- | --- | --- | --- | --- |
| NOC(c1ccccc1)c1ccc(Cl)cc1 (stereo unspecified) | > 95% | 74.3% | > 95% | 5 µM | 5 µM | 7150 nM | 27.8 µM | 23.7 µM | ≥ 80% | – | – | – | – | – | – | – | – |
| NOC(c1ccccc1)c1cccc(Cl)c1Cl (stereo unspecified) | > 95% | 72.4% | > 95% | 8 µM | 9 µM | 1870 nM | 8.95 µM | 4.54 µM | ≥ 80% | – | – | – | – | – | – | – | – |
| COc1ccccc1C(ON)c1ccccc1 (stereo unspecified) | > 95% | 80% | – | 23 µM | – | – | 16.5 µM | 48.8 µM | ≥ 80% | 1110 nM | – | – | – | – | – | – | – |
| NOC(c1ccccc1)c1ccc(Cl)c(Cl)c1 (stereo unspecified) | > 95% | > 95% | > 95% | 2 µM | 4 µM | 1910 nM | 19.5 µM | 8.11 µM | ≥ 80% | – | 32 µM | – | – | – | – | – | – |
| NOC(c1ccccc1)c1cc(C(F)(F)F)ccc1F (stereo unspecified) | > 95% | 73.8% | 73.4% | 8 µM | – | 1090 nM | 8.94 µM | 9.02 µM | ≥ 80% | – | – | – | – | – | – | – | – |
| NOC(c1ccccc1)c1cccc(Br)c1 (stereo unspecified) | > 95% | 77.6% | 92.6% | 1 µM | – | 590 nM | 11.8 µM | 7.15 µM | 60% | – | – | – | – | – | – | – | – |
| NOC(c1ccccc1)c1cccc(F)c1 (stereo unspecified) | > 95% | 82% | > 95% | 5 µM | 6 µM | 939 nM | 9.99 µM | 6.21 µM | ≥ 80% | – | – | – | – | – | – | – | – |
| NOC(c1ccccc1)C1CCCCC1 (stereo unspecified) | 76% | 88.6% | 43.6% | – | – | 21000 nM | 40.2 µM | 2770 µM | ≥ 80% | – | – | – | – | – | – | – | – |
| NOC(c1ccccc1)c1cccc(C(F)(F)F)c1 (stereo unspecified) | 18% | – | > 95% | – | 12 µM | – | 24.7 µM | 13.6 µM | ≥ 80% | 1730 nM | – | – | – | – | – | – | – |
| NOC(c1ccccc1)c1ccccc1Cl (stereo unspecified) | > 95% | > 95% | 89.8% | 18 µM | – | 2480 nM | 10.7 µM | 21.8 µM | ≥ 80% | – | 25 µM | 5 to 10 | 5 to 10 | – | – | – | – |
| NOC(c1ccccc1)c1cc(C(F)(F)F)cc(C(F)(F)F)c1 (stereo unspecified) | – | – | – | – | – | 3350 nM | 14.5 µM | 77.4 µM | 60% | – | – | – | – | 56% | 53.3% | 50.8% | – |
| NOC(c1ccccc1)c1ccccc1F (stereo unspecified) | > 95% | 77.8% | 87.2% | 12 µM | – | 1260 nM | 30.5 µM | 3.92 µM | ≥ 80% | – | – | 10 | – | – | – | – | 10 |
| NOC(c1ccccc1)c1ccsc1 (stereo unspecified) | 83% | 76.5% | 93.3% | – | – | 3360 nM | 49.9 µM | 4.41 µM | ≥ 80% | – | – | 10 | – | – | – | – | 10 |
